According to ChEMBL document CHEMBL3994654, “Discovery of phenyl acetamides as potent and selective GPR119 agonists” (Bioorg Med Chem Lett, 2017):
Converted amounts (≈) assume the structure as drawn. Blank lines part the entries; values can stand above or below the molecule they belong to.

Experiments:
[1] = molecular target: T1, Glucose-dependent insulinotropic receptor (Homo sapiens, UniProt Q8TDV5); assay: Agonist activity at human GPR119 expressed in HEK293 cells assessed as increase in intracellular cAMP level after 60 mins by HTRF assay; assay type: functional, cell-based
T1 sequence (Q8TDV5 whole entry): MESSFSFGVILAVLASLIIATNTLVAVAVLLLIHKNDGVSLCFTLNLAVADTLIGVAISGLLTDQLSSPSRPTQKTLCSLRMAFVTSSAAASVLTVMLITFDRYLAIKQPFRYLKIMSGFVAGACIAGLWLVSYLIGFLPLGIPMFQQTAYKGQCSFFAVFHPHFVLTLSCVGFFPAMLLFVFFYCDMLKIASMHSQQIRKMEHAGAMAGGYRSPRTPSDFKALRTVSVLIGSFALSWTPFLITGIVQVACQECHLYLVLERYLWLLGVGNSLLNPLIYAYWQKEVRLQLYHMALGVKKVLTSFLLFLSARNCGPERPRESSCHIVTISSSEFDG
Outline: (§1)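 cAMP stimulation is also given as % control at the top concentration, relative to an internal agonist control set at 100% cAMP stimulation. EC50 values are means of at least 2 independent experiments, except for two compounds.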

[2] = molecular target: T2, Glucose-dependent insulinotropic receptor (Homo sapiens) (UniProt Q8TDV5); assay: Agonist activity at human GPR119 expressed in HEK293 cells assessed as increase in intracellular cAMP level after 60 mins by HTRF assay relative to control; assay type: functional, cell-based
T2 sequence (whole entry): T1 sequence (Q8TDV5 whole entry)
Outline: (§2)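 EC50 values are means of at least 2 independent experiments, with a few single determinations. Maximal response is reported as the percentage of cAMP stimulation at the maximal dose tested, normalised to an internal agonist control set as 100%.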

[3] = molecular target: T3, Glucose-dependent insulinotropic receptor (Mus musculus, UniProt Q7TQP3); assay: Agonist activity at mouse GPR119 expressed in CHO cells co-expressing Galpha15 assessed as increase in intracellular cAMP level after 60 mins by HTRF assay; assay type: functional, cell-based; outline: as §1
T3 sequence (Q7TQP3 whole entry): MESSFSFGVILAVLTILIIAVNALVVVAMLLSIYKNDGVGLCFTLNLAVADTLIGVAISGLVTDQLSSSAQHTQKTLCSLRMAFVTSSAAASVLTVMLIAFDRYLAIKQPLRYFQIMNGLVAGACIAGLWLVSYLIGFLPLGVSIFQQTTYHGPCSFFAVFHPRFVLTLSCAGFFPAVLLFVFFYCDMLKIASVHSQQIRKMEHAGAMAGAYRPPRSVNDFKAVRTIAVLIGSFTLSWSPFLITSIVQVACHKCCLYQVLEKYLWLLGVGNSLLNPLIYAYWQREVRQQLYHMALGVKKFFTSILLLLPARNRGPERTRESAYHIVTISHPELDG

[4] = molecular target: T4, Glucose-dependent insulinotropic receptor (Mus musculus) (UniProt Q7TQP3); assay: Agonist activity at mouse GPR119 expressed in CHO cells co-expressing Galpha15 assessed as increase in intracellular cAMP level after 60 mins by HTRF assay relative to control; assay type: functional, cell-based; outline: as §2
T4 sequence (whole entry): T3 sequence (Q7TQP3 whole entry)

[5] = Kinetic solubility in fasted state simulated intestinal fluid at pH 6.5; assay type: physicochemical; settings: read-out: Kinetic_solubility
[6] = molecular target: T5, Voltage-gated inwardly rectifying potassium channel KCNH2 (Homo sapiens, UniProt Q12809); assay: Inhibition of human ERG by PatchXpress method
T5 sequence (Q12809 whole entry): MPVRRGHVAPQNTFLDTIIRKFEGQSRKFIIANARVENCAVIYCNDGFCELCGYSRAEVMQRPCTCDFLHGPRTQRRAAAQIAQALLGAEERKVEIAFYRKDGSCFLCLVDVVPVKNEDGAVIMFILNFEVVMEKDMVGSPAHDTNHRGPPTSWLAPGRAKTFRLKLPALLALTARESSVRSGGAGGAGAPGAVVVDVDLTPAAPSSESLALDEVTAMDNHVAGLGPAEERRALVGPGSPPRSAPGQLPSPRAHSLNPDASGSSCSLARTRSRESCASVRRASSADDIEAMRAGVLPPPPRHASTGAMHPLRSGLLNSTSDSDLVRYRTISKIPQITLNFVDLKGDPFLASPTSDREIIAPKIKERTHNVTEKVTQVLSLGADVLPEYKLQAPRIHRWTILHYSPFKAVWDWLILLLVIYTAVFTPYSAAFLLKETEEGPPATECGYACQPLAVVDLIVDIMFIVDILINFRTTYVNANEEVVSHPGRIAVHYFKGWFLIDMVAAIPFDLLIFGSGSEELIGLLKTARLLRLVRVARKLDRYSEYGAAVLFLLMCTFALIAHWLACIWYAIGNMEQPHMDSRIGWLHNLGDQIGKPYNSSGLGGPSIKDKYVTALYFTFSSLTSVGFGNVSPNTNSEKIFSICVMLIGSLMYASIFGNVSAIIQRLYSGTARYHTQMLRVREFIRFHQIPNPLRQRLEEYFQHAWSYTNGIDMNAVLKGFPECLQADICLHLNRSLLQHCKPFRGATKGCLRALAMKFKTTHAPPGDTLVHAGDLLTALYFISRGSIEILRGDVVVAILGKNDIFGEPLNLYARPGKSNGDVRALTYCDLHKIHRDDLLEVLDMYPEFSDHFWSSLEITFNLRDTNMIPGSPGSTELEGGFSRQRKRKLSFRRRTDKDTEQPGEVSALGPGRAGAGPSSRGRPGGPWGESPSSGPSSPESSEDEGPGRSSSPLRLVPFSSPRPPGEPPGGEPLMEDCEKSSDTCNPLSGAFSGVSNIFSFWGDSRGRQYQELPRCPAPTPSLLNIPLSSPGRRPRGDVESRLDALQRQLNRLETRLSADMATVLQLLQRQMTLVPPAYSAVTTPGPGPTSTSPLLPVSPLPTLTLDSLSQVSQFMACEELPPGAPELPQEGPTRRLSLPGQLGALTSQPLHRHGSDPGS

[7] = Half life in Wistar Han rat at 0.5 mg/kg, iv by LC-MS/MS analysis; assay type: ADME, organism-based; settings: in vivo
[8] = molecular target: T5, Voltage-gated inwardly rectifying potassium channel KCNH2
[9] = test system: Rattus norvegicus; assay: Unbound clearance in Wistar Han rat at 0.5 mg/kg, iv by LC-MS/MS analysis; assay type: ADME, organism-based; settings: in vivo
[10] = molecular target: Cytochrome P450 3A4 (Homo sapiens, UniProt P08684); assay: Inhibition of CYP3A4 (unknown origin); assay type: ADME
Cytochrome P450 3A4, sequence (P08684 whole entry): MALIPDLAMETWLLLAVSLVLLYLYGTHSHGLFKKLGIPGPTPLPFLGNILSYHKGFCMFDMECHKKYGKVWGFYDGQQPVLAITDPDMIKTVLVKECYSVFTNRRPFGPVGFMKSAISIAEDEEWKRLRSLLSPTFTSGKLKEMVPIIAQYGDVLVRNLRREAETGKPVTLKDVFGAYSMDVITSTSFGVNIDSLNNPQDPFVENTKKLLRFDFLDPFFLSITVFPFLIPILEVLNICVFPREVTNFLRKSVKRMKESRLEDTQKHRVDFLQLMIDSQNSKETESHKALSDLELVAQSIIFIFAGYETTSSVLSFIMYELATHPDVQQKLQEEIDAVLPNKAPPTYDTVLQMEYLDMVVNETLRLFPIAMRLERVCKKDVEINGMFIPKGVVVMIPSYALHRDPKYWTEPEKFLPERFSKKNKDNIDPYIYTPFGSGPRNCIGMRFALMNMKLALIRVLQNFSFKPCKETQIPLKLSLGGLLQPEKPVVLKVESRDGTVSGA

[11] = molecular target: T6, Nuclear receptor subfamily 1 group I member 2 (Homo sapiens, UniProt O75469); assay: Activity at human PXR; assay type: ADME
T6 sequence (O75469 whole entry): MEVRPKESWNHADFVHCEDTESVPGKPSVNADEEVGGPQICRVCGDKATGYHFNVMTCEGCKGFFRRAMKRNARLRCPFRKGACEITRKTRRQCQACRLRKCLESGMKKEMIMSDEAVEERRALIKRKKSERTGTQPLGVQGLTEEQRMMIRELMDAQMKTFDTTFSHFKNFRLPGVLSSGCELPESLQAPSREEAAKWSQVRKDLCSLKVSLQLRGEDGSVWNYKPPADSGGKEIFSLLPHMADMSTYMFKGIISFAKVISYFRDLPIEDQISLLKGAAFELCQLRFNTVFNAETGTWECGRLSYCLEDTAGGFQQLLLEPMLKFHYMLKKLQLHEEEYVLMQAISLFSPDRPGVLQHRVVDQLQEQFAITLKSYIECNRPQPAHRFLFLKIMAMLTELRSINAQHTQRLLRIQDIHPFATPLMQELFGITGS

[12] = Solubility in fasted state simulated intestinal fluid using crystalline compound by equilibration method; assay type: physicochemical
[13] = Intrinsic clearance in rat liver microsomes; assay type: ADME, microsome; settings: read-out: CLH
[14] = Intrinsic clearance in dog liver microsomes; assay type: ADME, Canis lupus familiaris, microsome; settings: read-out: CLH
[15] = Intrinsic clearance in rhesus monkey liver microsomes; assay type: ADME, Macaca mulatta, microsome; settings: read-out: CLH
[16] = Intrinsic clearance in human liver microsomes; assay type: ADME, microsome; settings: read-out: CLH
[17] = Fraction unbound in rat plasma; assay type: ADME, cell-free
[18] = Fraction unbound in dog plasma; assay type: ADME, cell-free, Canis lupus familiaris
[19] = Fraction unbound in rhesus monkey plasma; assay type: ADME, cell-free, Macaca mulatta
[20] = Fraction unbound in human plasma; assay type: ADME, cell-free
[21] = Plasma clearance in Wistar Han rat at 0.5 mg/kg, iv by LC-MS/MS analysis; assay type: ADME, organism-based
[22] = Plasma clearance in Beagle dog at 0.5 mg/kg, iv by LC-MS/MS analysis; assay type: ADME, organism-based, Canis lupus familiaris
[23] = Plasma clearance in rhesus monkey at 0.5 mg/kg, iv by LC-MS/MS analysis; assay type: ADME, organism-based, Macaca mulatta
[24] = Volume of distribution in Wistar Han rat at 0.5 mg/kg, iv by LC-MS/MS analysis; assay type: ADME, organism-based; settings: in vivo
[25] = Volume of distribution in Beagle dog at 0.5 mg/kg, iv by LC-MS/MS analysis; assay type: ADME, organism-based, Canis lupus familiaris; settings: in vivo
[26] = Volume of distribution in rhesus monkey at 0.5 mg/kg, iv by LC-MS/MS analysis; assay type: ADME, organism-based, Macaca mulatta; settings: in vivo
[27] = Half life in Beagle dog at 0.5 mg/kg, iv by LC-MS/MS analysis; assay type: ADME, organism-based, Canis lupus familiaris; settings: in vivo
[28] = Half life in rhesus monkey at 0.5 mg/kg, iv by LC-MS/MS analysis; assay type: ADME, organism-based, Macaca mulatta; settings: in vivo
[29] = Oral bioavailability in Wistar Han rat by LC-MS/MS analysis; assay type: ADME, organism-based; settings: in vivo
[30] = Oral bioavailability in Beagle dog by LC-MS/MS analysis; assay type: ADME, organism-based, Canis lupus familiaris; settings: in vivo
[31] = Oral bioavailability in rhesus monkey by LC-MS/MS analysis; assay type: ADME, organism-based, Macaca mulatta; settings: in vivo
[32] = Lipophilicity, log D of the compound at pH 7 by HPLC method; assay type: physicochemical; settings: buffer
[33] = test system: Rattus norvegicus; assay: Unbound volume of distribution in Wistar Han rat at 0.5 mg/kg, iv by LC-MS/MS analysis; assay type: ADME, organism-based; settings: in vivo
[34] = test system: Mus musculus; assay: Antidiabetic activity in C57BL/6 Tac mouse assessed as maximum decrease in blood glucose AUC administered via oral gavage 30 mins prior to oral glucose load measured at 20 to 60 mins post glucose challenge by OGTT; assay type: functional; settings: C57BL/6, po, read-out: MED
Outline: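 Eleven-week-old lean C57BL/6 Tac mice (n = 8/group) were fasted overnight and dosed by oral gavage in PEG400/23.5% HPBCD (15/85 v/v). Oral glucose (3 g/kg) was given 30 min later. Tail-nick glucometer glucose at 0, 20, 40, 60 min; glucose AUC per mouse, expressed as % change vs vehicle, with t-test or one-way ANOVA. Dose titration gave the minimal dose for maximal efficacy.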

[35] = Drug uptake in C57BL/6 Tac mouse blood at 0.1 mg/kg, po via gavage measured at 90 mins post dose; assay type: ADME, organism-based; settings: whole blood, read-out: Drug uptake
Outline: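 Blood drug concentration was taken at 90 min after an oral 0.1 mpk dose in mice, within oGTT dose-titration PK/PD studies.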

[36] = Agonist activity at rhesus monkey GPR119; set-up: species or system Macaca mulatta
[37] = Ratio of drug level in C57BL/6 Tac mouse blood to plasma at 0.1 mg/kg, po via gavage measured at 90 mins post dose; assay type: ADME, organism-based; settings: blood and plasma

Structure (SMILES): CC1(OC(=O)N2CCC([C@H]3C[C@H]3CCOc3ccc(CC(=O)N4CCC4)c(F)c3)CC2)CC1
- EC50 [1]: 3.3 nM
- Activity [2]: 127%
- EC50 [3]: 6.6 nM
- Activity [4]: 115%
- solubility kinetic [5]: 138 µM (≈ 63.3 µg/mL)
- IC50 [6]: 8600 nM
- half-life [7]: 1.6 h
- IC50 [8]: 23000 nM

Structure (SMILES): CC(C)c1noc(N2CCC([C@H]3C[C@H]3CCOc3ccc(CC(=O)N4CCC4)c(F)c3)CC2)n1
- EC50 [1]: 2 nM
- Activity [2]: 78%
- EC50 [3]: 6.7 nM
- Activity [4]: 102%
- solubility kinetic [5]: 126 µM (≈ 59.3 µg/mL)
- half-life [7]: 1.8 h
- IC50 [8]: 7000 nM

Structure (SMILES): COCc1cnc(N2CCC([C@H]3C[C@H]3CCOc3cc(F)c(CC(=O)N4CCC4)c(F)c3)CC2)nc1
- EC50 [1]: 0.2 nM
- Activity [2]: 91%
- EC50 [3]: 0.8 nM
- Activity [4]: 116%
- solubility kinetic [5]: 139 µM (≈ 69.6 µg/mL)
- CL free [9]: 430 mL/min/kg
- IC50 [6]: 12000 nM
- IC50 [10]: > 50000 nM
- EC50 [11]: > 30000 nM
- solubility thermodynamic [12]: 51 µg/mL (≈ 102 µM)
- CLint scaled [13]: 189 mL/min/kg
- CLint scaled [14]: 39 mL/min/kg
- CLint scaled [15]: 44 mL/min/kg
- CLint scaled [16]: 39 mL/min/kg
- fraction unbound [17]: 0.067
- fraction unbound [18]: 0.055
- fraction unbound [19]: 0.08
- fraction unbound [20]: 0.038
- clearance [21]: 29 mL/min/kg
- clearance [22]: 2 mL/min/kg
- clearance [23]: 14 mL/min/kg
- Vd [24]: 4.8 L/kg
- Vd [25]: 4.3 L/kg
- Vd [26]: 3.5 L/kg
- half-life [7]: 3.5 h
- half-life [27]: 29 h
- half-life [28]: 7.6 h
- bioavailability [29]: 80%
- bioavailability [30]: 55%
- bioavailability [31]: 44%
- logD [32]: 4.1
- Vdu [33]: 72 L/kg
- minimal effective dose [34]: 0.1 mg/kg
- concentration at 1.5 h [35]: 10 nM
- EC50 [36]: 0.1 nM
- blood plasma ratio at 1.5 h [37]: 0.55
- IC50 [8]: 9100 to 9200 nM

Structure (SMILES): CCc1cnc(N2CCC([C@H]3C[C@H]3CCOc3ccc(CC(=O)N4CCC4)c(F)c3)CC2)nc1
- EC50 [1]: 0.4 nM
- Activity [2]: 103%
- EC50 [3]: 0.84 nM
- Activity [4]: 111%
- solubility kinetic [5]: 140 µM (≈ 65.3 µg/mL)
- IC50 [8]: 3200 nM

More lines, main results first:

- EC50 [1]: 67 nM
- Activity [2]: 85%
- EC50 [3]: 16 nM
- Activity [4]: 68%
Structure (SMILES): NC(=O)Cc1ccc(OCC[C@@H]2C[C@@H]2C2CCN(c3ncc(Cl)cn3)CC2)cc1

- EC50 [1]: 2.2 nM
- Activity [2]: 106%
- EC50 [3]: 1.6 nM
- Activity [4]: 91%
- solubility kinetic [5]: 65 µM (≈ 30.7 µg/mL)
Structure (SMILES): O=C(Cc1ccc(OCC[C@@H]2C[C@@H]2C2CCN(c3ncc(Cl)cn3)CC2)c(F)c1)N1CCC1

- EC50 [1]: 1.5 nM
- Activity [2]: 116%
- EC50 [3]: 2.2 nM
- Activity [4]: 92%
- solubility kinetic [5]: 124 µM (≈ 62.1 µg/mL)
Structure (SMILES): O=C(Cc1ccc(OCC[C@@H]2C[C@@H]2C2CCN(c3ncc(Cl)cn3)CC2)cc1F)N1CCCCC1
- IC50 [8]: 3300 nM
